Bioassay records: PubChem, several laboratories
ADAM17 inh: inhibitors of human ADAM17; recombinant ADAM17, EDANS/DABCYL FRET peptide cleavage; inhibition, % at 6.95 µM; 0.83% of 370,000 active; AID 720648;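 active = inhibition above the mean of compounds lying between control limits plus 3 SD, set per campaign, cut at about 8.5% in these data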;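 note: 0% = DMSO-only wells as the low control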
V-ATPase pH: regulators of yeast V-ATPase proton transport; response, % at 10 µM; S. cerevisiae, pHLuorin cytosolic pH fluorescence; AID 504577; 0.37% of 350,000 active; in the data active = response mostly above about 7.3%, no sharp cut-off; inactive = mostly below about 5.4%; note: actives read high
aDG glyco up: alpha-DG glycosylation activation; Pro5-aDG cells, alpha-DG glycosylation AlphaScreen (IIH6); 0% Pro5, 100% B10-LARGE cell signal; 0.22% of 360,000 active; activation, % at 10 µM;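 active = activation of at least 8% versus controls, or a plate z-score of at least 8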;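 note: Pro5 are CHO cells carrying HIG-tagged alpha-DG that lacks glycosylation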
ADAM10 inh: inhibits human ADAM10. inhibition, % at 7 µM. 0.62% of 370,000 active. O14672. recombinant ADAM10, EDANS/DABCYL FRET peptide cleavage, 3 h;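 active = inhibition above a per-campaign cutoff equal to the mean of compounds falling between control-based bounds plus 3 SD, cut at about 20% in these data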;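 note: 0% = DMSO wells while the 100% control is not disclosed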
Target sequence (O14672 214-748 limits assumed): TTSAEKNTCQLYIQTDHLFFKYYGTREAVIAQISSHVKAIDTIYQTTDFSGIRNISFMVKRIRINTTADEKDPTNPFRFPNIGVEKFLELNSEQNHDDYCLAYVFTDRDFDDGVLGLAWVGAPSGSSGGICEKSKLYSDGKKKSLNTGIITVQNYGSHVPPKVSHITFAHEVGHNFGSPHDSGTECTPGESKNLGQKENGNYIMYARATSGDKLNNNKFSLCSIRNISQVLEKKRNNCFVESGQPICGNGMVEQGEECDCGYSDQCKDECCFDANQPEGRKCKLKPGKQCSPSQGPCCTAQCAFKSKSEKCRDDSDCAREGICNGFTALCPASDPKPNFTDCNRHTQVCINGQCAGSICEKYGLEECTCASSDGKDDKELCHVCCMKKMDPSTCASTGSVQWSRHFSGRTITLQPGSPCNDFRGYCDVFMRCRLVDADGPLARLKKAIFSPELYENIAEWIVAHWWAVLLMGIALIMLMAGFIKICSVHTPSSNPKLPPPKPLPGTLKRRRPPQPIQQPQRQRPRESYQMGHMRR
MPTP inh: blocks calcium-induced mitochondrial swelling; isolated mouse mitochondria, Ca2+ swelling absorbance, 30 min; inhibition, % at 10 µM; 1.4% of 360,000 active; AID 602449;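 active = inhibition of 50% or more, scaled per plate between neutral and stimulator controls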;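 note: 0% = DMSO wells given calcium and 100% = 1 mM EGTA wells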
Hep lipid drop: hepatic lipid droplet formation modulation | AML12 mouse hepatocytes, oleate lipid droplets, BODIPY imaging | inhibition, % at 6.5 µM | 0.4% of 240,000 active | AID 1656;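 active = lipid droplet intensity inhibited by at least 50%, with more than 500 cells counted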
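Test system: AML12 mouse liver cells; schedule: overnight exposure; technique: high-content imaging of BODIPY-stained droplets and DAPI nuclei; read-out: % inhibition of corrected integrated BODIPY droplet signal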
ADAM10 confirm: human ADAM10 inhibition, confirmation; inhibition, % at 6.95 µM; AID 743208; 1% of 2,100 active; shares compounds with ADAM10 inh; ADAM10 QFRET peptide cleavage, EDANS fluorescence;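 active = inhibition above about 20% chosen separately for each screening run, limit read from the data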;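 note: 0% = DMSO wells and 100% = marimastat wells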
ADAM17 counter: counter-screen for ADAM10 exosite inhibitors: inhibitors of human ADAM17; shares compounds with ADAM10 inh; ADAM17 QFRET peptide cleavage, EDANS fluorescence; inhibition, % at 6.95 µM; 0.5% of 2,100 active;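 active = mean triplicate inhibition above the solvent-only control wells' mean plus 3 SD, cut at about 12% in these data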;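 note: 0% = DMSO wells and 100% = marimastat wells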
Numbers without * were called inactive; . = not tested or not shown; ! = a repeat was not active. Shown are actives, neighbours in structure and some others; about 3.1% of the full set was active somewhere.

SMILES | ADAM17 inh | V-ATPase pH | aDG glyco up | ADAM10 inh | MPTP inh | Hep lipid drop | ADAM10 confirm | ADAM17 counter
COc1ccc(NC(=O)CC2C(=O)N(CCc3ccccc3)C(=S)N2Cc2cccnc2)cc1 (stereo unspecified) | 5.9 | 3.8 | 0.0 | 21.9* | 1.1 | . | 4.2 | 0.7
COc1ccc(-n2c(=S)[nH]c3cc(C(=O)NCc4ccc(F)cc4)ccc3c2=O)c(OC)c1 | 6.2 | -0.6 | 0.1 | 23.2* | 0.0 | -3.1 | 0.7 | 0.6
O=C(COC(=O)C1CCN(S(=O)(=O)c2ccc3c(c2)OCCO3)CC1)NC1CCCCC1 | -2.3 | 0.5 | -0.2 | 1.6 | -1.3 | . | . | .
COc1cc(-c2cc(=O)c3c(O)cc(O)cc3o2)ccc1O | . | . | -0.5 | . | 1.2 | -0.7 | . | .
Cc1c(Cl)cnc(NC(=O)COC(=O)c2ccncc2)c1Cl | -6.9 | 5.9 | 0.0 | -14.1 | 0.8 | . | . | .
CCOC(=O)C1=C(C)Nc2nnnn2C1c1ccccc1Cl (stereo unspecified) | -3.3 | 1.6 | 0.0 | -2.4 | 1.2 | -0.4 | . | .
Cc1cccc(NC(=S)NNC(=O)c2cccc([N+](=O)[O-])c2)c1 | 2.8 | -0.5 | -0.3 | 20.8* | 19.2 | -12.3 | -2.4 | 0.1
O=C(Nc1ccccc1Cc1ccccc1)c1oc2ccccc2c1COc1ccccc1 | 0.0 | 1.2 | 0.3 | 4.5 | 12.1 | 6.0 | . | .
CC(=O)c1cc(-c2cccc(C(C)C)c2)c(=O)n2c1CCC2 | -2.4 | . | . | -1.8 | . | . | . | .
Cc1cccc(NC(=O)CSc2nc3ccccc3nc2N2CCCCC2)c1 | -0.3 | 0.4 | -0.2 | -7.3 | -0.3 | 30.9 | . | .
O=C(Nc1ccc2[nH]c(=S)sc2c1)Nc1ccccc1F | -2.6 | -1.0 | -0.1 | 23.7* | 0.8 | -7.3 | 6.2 | 2.2
CCOC(=O)/C=C/C(=O)Nc1ccc(Oc2ccccc2)cc1 | 1.0 | 3.5 | 0.1 | 21.4* | 30.0 | 10.6 | 2.3 | 0.4
c1nc2nc3c(c(N4CCCC4)n2n1)CCCC3 | 4.0 | . | . | 12.2 | . | . | . | .
O=[N+]([O-])c1cccc(C2NCC(c3ccccc3Cl)c3c2[nH]c2ccccc32)c1 (stereo unspecified) | 5.4 | 1.8 | 0.0 | 21.3* | 3.9 | 5.5 | 5.5 | 3.0
CCC(=C(c1ccc(OC)cc1)c1ccc(OC)cc1)c1cn(CC(O)CN2CCN(C)CC2)c2ccccc12 (stereo unspecified) | 1.1 | -2.9 | 0.1 | 25.3* | -0.8 | 7.6 | 4.9 | 2.5
CCOC(=O)N1CCN(C(=O)C[C@H]2C[C@@]3(C(=O)OC)C(=C[C@H](C(C)C)O[C@@H]3C3CC3)N(Cc3ccco3)C2=O)CC1 | 2.6 | . | . | 7.1 | . | . | . | .
COc1cccc(COC(=O)C2CCN(S(=O)(=O)c3ccc(C)cc3C)CC2)c1OC | 3.7 | -4.1 | 0.1 | 23.6* | -0.9 | . | 3.9 | 1.7
O=C(OC12CCCN(C1)/C(=C/c1ccncc1)C2)c1ccccc1 (stereo unspecified) | 2.5 | . | . | 2.7 | . | . | . | .
Cc1ccc(NC(=O)Nc2ccc3c(c2)[C@]2(CC(=O)N(CC(C)C)C2c2ccccc2)C(=O)N3C)cc1Cl (stereo partly specified) | 9.5* | . | . | 21.7* | . | . | 7.4 | 2.4
CN(C(=O)c1ccc(NC(=O)Cc2ccc(NC(=O)C3CCCN(S(=O)(=O)c4cccc([N+](=O)[O-])c4)C3)cc2)cc1)C1CCCC1 (stereo unspecified) | 8.3 | -3.4 | 0.0 | 23.1* | 1.0 | . | 4.1 | 0.9
CC(C)CN1C(=O)C[C@]2(C(=O)N(C)c3ccc(NC(=O)C(C)(C)C)cc32)C1c1ccccc1 (stereo partly specified) | -2.7 | . | . | -4.5 | . | . | . | .
Cc1ccc(Cn2nnc3c(=O)[nH]c(C4CCN(S(=O)(=O)c5ccc(S(=O)(=O)NC6CC6)cc5)CC4)nc32)cc1 | 5.0 | -2.8 | 0.0 | 19.8* | 0.0 | 9.4 | 3.0 | 1.0
CCOc1ccc(-c2nnc(SCC(=O)NC(C)(C)C)nc2-c2ccc(OCC)c(OC)c2)cc1OC | 3.7 | -1.8 | -0.1 | 23.0* | 0.1 | -14.4 | 0.0 | 0.0
COc1ccc(S(=O)(=O)NCC(=O)N2CCN(c3ccccn3)CC2)c(OC)c1 | -2.5 | . | . | -10.7 | . | . | . | .
O=C(CNc1ccc2c(c1)OCO2)N/N=C\c1ccccc1Cl | 2.3 | -0.2 | -0.2 | 0.0 | 0.4 | 12.3 | . | .
SMILES | ADAM17 inh | V-ATPase pH | aDG glyco up | ADAM10 inh | MPTP inh | Hep lipid drop | ADAM10 confirm | ADAM17 counter
NC(=O)C1CCN(c2ncccc2[N+](=O)[O-])CC1 | -4.3 | -3.2 | 0.0 | 1.6 | 1.0 | -4.3 | . | .
CCCC1CCC2(CC1)CCC2OC(=S)Nc1ccccc1Cl (stereo unspecified) | 0.0 | . | . | 2.1 | . | . | . | .
CC(=O)c1ccc(NC(=O)COC(=O)C2CCN(S(=O)(=O)c3cccs3)CC2)cc1 | -0.9 | -2.5 | -0.4 | 84.7* | 0.1 | . | -0.2 | 0.2
COC(=O)C1CN(Cc2ccc(F)cc2)CCS(=O)(=O)N1Cc1ccc(C(F)(F)F)cc1 (stereo unspecified) | 3.6 | . | . | 12.0 | . | . | . | .
Oc1ccccc1C(Nc1nccs1)c1ccc2cccnc2c1O (stereo unspecified) | 7.9 | 3.0 | 0.1 | 19.8* | 3.1 | 4.4 | 8.2 | 2.8
CCc1nc(NCc2ccc3c(c2)OCO3)c2oc3ccccc3c2n1 | 7.8 | 0.1 | 0.1 | 27.6* | 31.4 | . | 5.8 | 1.6
Nc1nc2c(ncn2[C@@H]2O[C@H](C(=O)NCCCc3ccccc3)[C@@H](O)[C@H]2O)c(=O)[nH]1 | -2.9 | . | . | -12.8 | . | . | . | .
Cc1ccc(OCc2cc(C(=O)NC3CCCCC3)no2)cn1 | 2.4 | 0.8 | 3.6 | -0.1 | 4.3 | 10.6 | . | .
CC(=O)c1cc(-c2cccc(C#N)c2)c(=O)n2c1CCC2 | -4.2 | . | . | -6.1 | . | . | . | .
Cc1cccc(N2C(=O)CN(Cc3sccc3C)C2=S)c1 | -0.1 | -1.6 | 0.0 | -1.7 | -2.8 | 29.4 | . | .
COc1ccc(S[C@]2(C(=O)N3CCOCC3)CC(=O)N(C(=O)Nc3ccc(C)c(Cl)c3)[C@@H]2c2ccc(OC)cc2)cc1 | 3.8 | . | . | 6.3 | . | . | . | .
C#CCOCCOCCOCCNc1nc(N2CCN(C(=O)CCCCCCCCCCNC(=O)[C@@H](CCSC)n3cc(CCO)nn3)CC2)nc(N2CCN(C(=O)CCCCCCCCCCNC(=O)[C@@H]([C@H](C)O)n3cc(C)nn3)CC2)n1 | 4.6 | 2.9 | 0.2 | 20.1* | -2.6 | . | 1.7 | 0.3
O=C(NO)c1ccc(C(=O)N(C2CCCCC2)C2CCCCC2)cc1 | 3.6 | 3.7 | 0.2 | 29.6* | 1.2 | . | 22.0* | 1.6
O=C(Oc1cccc2c(O)cccc12)c1ccccc1 | 6.7 | 7.0 | 0.1 | 23.3* | 1.6 | -9.5 | 5.6 | 2.0
C[N+]1=C(N)NC2=C3CCCCC3n3c(=O)n(-c4ccccc4)c(=O)n3C2C1 (stereo unspecified) | -2.5 | . | . | -6.5 | . | . | . | .
COc1ccc(OC)c(-c2cc(C3CCN(c4ncccc4[N+](=O)[O-])CC3)[nH]n2)c1 | 8.5 | -0.9 | 0.5 | 23.7* | 0.4 | . | 3.4 | 1.3
CCN(CC)CCC(=O)N1c2ccccc2CCc2ccc(NC(=O)OC)cc21 | 0.5 | 1.9 | 0.1 | 3.1 | 0.3 | 2.6 | . | .
COc1cc(CNc2nc3c(C)cc(C)cc3s2)ccc1O | 3.9 | -1.0 | 0.3 | 21.8* | 1.1 | . | 0.0 | -0.2
CC(O)(c1ccc(F)c(F)c1)c1nc(-c2cc(F)cc(F)c2)cs1 (stereo unspecified) | 5.2 | . | 0.0 | 20.0* | 3.9 | . | 3.6 | 1.6
